Experimental data of several laboratories.
Compare with care: the assays were run in different laboratories.

Structure (SMILES) | assay | system | setting | logP
Cc1cc(Cl)cc(S(C)(=O)=O)c1NC(=O)c1cc(Br)nn1-c1ncccc1Cl | potentiometric |  |  | 4.34
CCCCC1=NC2(CCCC2)C(=O)N1Cc1ccc(-c2ccccc2S(=O)(=O)Nc2noc(C)c2C)c(COCC)c1 |  |  |  | 4.26
CC1=NN(CNc2ccc(O)cc2)C(=O)C1=NNn1c(-c2ccccc2)nc2ccccc2c1=O |  |  |  | 4.19
O=C(O)CCCNC(=O)c1ccc(O)c2ncccc12 |  |  |  | 0.71
C=C(C)[C@@H]1CCC(C)=C[C@H]1c1c(O)cc(CCCCC)cc1O |  |  |  | 7.11
C=C[C@H]1C[N@@]2CC[C@H]1C[C@@H]2[C@@H](O)c1ccnc2ccc(OC)cc12 |  | water |  | 2.84
CC(C)N1CCN(Cc2cnc(-c3cc(-c4cccc5[nH]ccc45)cc4[nH]ncc34)o2)CC1 |  |  |  | 4.01
N#Cc1[nH]nnc1-c1cccc(OCc2cc(C(F)(F)F)ccc2C(F)(F)F)c1 | potentiometric |  |  | 5.5
CC1=NN(CNC(=O)c2ccccn2)C(=O)C1=NNn1c(-c2ccccc2)nc2ccccc2c1=O |  |  |  | 3.26
O=c1[nH]cc(F)c(=O)[nH]1 | shake flask | water | 24 h | -0.46
CC(=O)NCN1N=C(C)C(=NNn2c(-c3ccccc3)nc3ccccc3c2=O)C1=O |  |  |  | 2.24
N#Cc1[nH]nnc1-c1cccc(-c2cc(F)cc(C(F)(F)F)c2)c1 | potentiometric |  |  | 5.2
CC1=NN(CNC(=O)c2ccccc2)C(=O)C1=NNn1c(-c2ccccc2)nc2ccccc2c1=O |  |  |  | 4.09
Nc1nc2[nH]cc(CCc3ccc(C(=O)N[C@@H](CCC(=O)O)C(=O)O)cc3)c2c(=O)[nH]1 |  | water | 24 h | -0.842
CC1=NN(CNc2ccccc2[N+](=O)[O-])C(=O)C1=NNn1c(-c2ccccc2)nc2ccccc2c1=O |  |  |  | 5.08
CNC(=O)c1ccccc1Sc1ccc2c(/C=C/c3ccccn3)n[nH]c2c1 |  |  |  | 3.1
